A short description of data set [1]: Inhibition of specific binding of [125I]angiotensin II (0.2 nM) to angiotensin II receptor in bovine adrenal cortex. The class given is tissue-based, Bos taurus.
The target of data set [2] is T1, Angiotensin II receptor (Rattus norvegicus) (UniProt P29089+P25095+P35351). Put plainly: Percent inhibition of angiotensin II (0.1 ug/kg iv) -induced pressor response 7 hr after administration of test compounds (1 mg/kg po) in conscious male Sprague-Dawley rats. The class given is functional, organism-based. The procedure, abridged:
(§1)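 Conscious male Sprague-Dawley rats were given the test compound at 1 mg/kg orally. They were then challenged with AII at 0.1 μg/kg iv. The AII-induced pressor response was measured 3 and 7 h after dosing and expressed as percent inhibition.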

Data set [3] addresses T1, Angiotensin II receptor (Rattus norvegicus). Put plainly: Percent inhibition of angiotensin II (0.1 ug/kg iv) -induced pressor response 3h after administration of test compounds (1 mg/kg po) in conscious male Sprague-Dawley rats. The class given is functional, organism-based. The procedure, abridged:
as §1

Data set [4] deals with Rattus norvegicus. The data set is described as follows: Percent inhibition of AII (0.1 ug/kg iv) -induced pressor response at 3 hr after administration of test compounds (0.1 mg/kg po) in conscious male Sprague-Dawley rats.
In data set [5] the test system is Rattus norvegicus. The data set is described as follows: Percent inhibition of AII-induced pressor response 7 hr after administration of test compounds (1 mg/kg po) in conscious male Sprague-Dawley rats.
Data set [6] in a line: Partition coefficient (logP). In kind it is physicochemical. As to conditions: octanol/water.
Data set [7] can be described thus: pka value was determined. In kind it is physicochemical. An outline of the steps:
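pKa of the acidic group was estimated from the corresponding methyl ester. Titration was potentiometric with standardized 0.1 N NaOH in DMSO–H2O (2:3) at 26 °C.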

The test system of data set [8] is Rattus norvegicus. Put plainly: Percent inhibition of AII (0.1 ug/kg iv) -induced pressor response at 7 hr after administration of test compounds (0.1 mg/kg po) in conscious male Sprague-Dawley rats. The conditions noted are these: in the assay text read “3 hr” for “7 hr”. In kind it is functional. The procedure, abridged: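 In conscious male Sprague-Dawley rats, the oral test dose was 0.1 mg/kg. The pressor response to an AII challenge (0.1 μg/kg iv) was recorded after dosing, and percent inhibition was calculated.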

A short description of data set [9]: Bioavailability. The class given is ADME, organism-based. As to conditions: eutheria, in vivo; read-out: BA.
Data set [10] deals with Rattus norvegicus. Put plainly: Percent inhibition of AII ([…]) -induced pressor response 7 hr after administration of test compounds (1 mg/kg po) in conscious male Sprague-Dawley rats. The class given is functional.

Some results are limits rather than exact numbers.

By IC50 is commonly meant the point on the concentration scale where inhibition reaches its midpoint. The inhibition is the drop in the measured response relative to a control, in per cent. Low readings indicate little suppression, high ones strong suppression. A word on the Inhibition: it is the change of the read-out against control, counted positive when it falls. What is called logP is a log measure of how a compound divides between an organic and an aqueous phase. For orientation: pKa means the pH at which an ionisable group is half protonated.

For `CSc1nc2cccc(C(=O)O)c2n1Cc1ccc(-c2ccccc2-c2noc(S)n2)cc1`, in data set [1], the IC50 stood at 1000 nM. The inhibition came out at 91% in [2] and 100% in data set [3].

As to `CCCCc1nc2cccc(C(=O)OC)c2n1Cc1ccc(-c2ccccc2-c2noc(S)n2)cc1`, in data set [1], the IC50 was above 1000 nM. In the data set on Rattus norvegicus [4], this compound showed an Inhibition of 7%. In addition, the inhibition in [3] turned out to be 84%.

For `CCCSc1nc2cccc(C(=O)O)c2n1Cc1ccc(-c2ccccc2-c2noc(S)n2)cc1`, the IC50 in data set [1] is above 1000 nM. Also, the inhibition in [2] and in [3] was 100% throughout.

Regarding `Cc1nc2cccc(C(=O)O)c2n1Cc1ccc(-c2ccccc2-c2noc(S)n2)cc1`, the IC50 in [1] was above 1000 nM. The inhibition in [2] came out at 50%; in [3] it was 57%.

Compound `CCCCc1nc2cccc(C(=O)OC)c2n1Cc1ccc(-c2ccccc2C2=NOS(=O)N2)cc1` (stereo unspecified) returned a half-maximal inhibitory concentration (IC50) in [1] above 1000 nM. Moreover, the Inhibition with Rattus norvegicus [5] is listed as 22%. In data set [3], the inhibition is 63%.

For the compound `CCOc1nc2cccc(C(=O)OC)c2n1Cc1ccc(-c2ccccc2-c2nn[nH]n2)cc1`, in data set [1], the IC50 turned out to be 66 nM.

Take `CCOc1nc2cccc(C(=O)O)c2n1Cc1ccc(-c2ccccc2-c2nsc(O)n2)cc1`: the IC50 in data set [1] turned out to be 250 nM. The compound also gave a logP in [6] of 1.58. In data set [7], this compound came in with a pKa of 6.6. The same compound returned an Inhibition with Rattus norvegicus [8] of 100%. For the same compound, in data set [3], the inhibition was 100%. In data set [9], the bioavailability amounted to 51%.

In [1], `CSc1nc2cccc(C(=O)O)c2n1Cc1ccc(-c2ccccc2-c2nsc(O)n2)cc1` returned an IC50 of 500 nM. The inhibition in data set [2] and in data set [3] was 100% in each case.

The compound `CCc1nc2cccc(C(=O)O)c2n1Cc1ccc(-c2ccccc2-c2nsc(O)n2)cc1` gave an IC50 in [1] of 69 nM. Moreover, the inhibition in data set [2] and in data set [3] was 100% in each case.

As for `CCCOc1nc2cccc(C(=O)O)c2n1Cc1ccc(-c2ccccc2-c2nsc(O)n2)cc1`, the IC50 in data set [1] was 920 nM. Further, the inhibition was 100% in data set [2] and 83% in data set [3].

Compound `CCCCc1nc2cccc(C(=O)O)c2n1Cc1ccc(-c2ccccc2-c2nsc(O)n2)cc1` had an IC50 in data set [1] of 720 nM. The compound further yielded an Inhibition in the data set with Rattus norvegicus [8] of 19%. The compound further gave an inhibition in [3] of 92%.

As to `COc1nc2cccc(C(=O)O)c2n1Cc1ccc(-c2ccccc2-c2nsc(O)n2)cc1`, the inhibition in data set [2] was found to be 91%; in data set [3], 88%.

For the compound `CCCCc1nc2cccc(C(=O)OC)c2n1Cc1ccc(-c2ccccc2-c2nn[nH]n2)cc1`, the IC50 in [1] was 320 nM.

In [1], `CCCCc1nc2cccc(C(=O)O)c2n1Cc1ccc(-c2ccccc2-c2nn[nH]n2)cc1` had an IC50 of 550 nM.

`CCOc1nc2cccc(C(=O)OC)c2n1Cc1ccc(-c2ccccc2-c2nsc(O)n2)cc1`: the IC50 in [1] was 750 nM. Besides, the inhibition in data set [2] and in data set [3] was 100% throughout.

`CNc1nc2cccc(C(=O)O)c2n1Cc1ccc(-c2ccccc2-c2nsc(O)n2)cc1` came in with an IC50 in [1] of 540 nM. For the same compound, the inhibition in data set [2] came out at 29%; in data set [3], 32%.

In the case of `CCOc1nc2cccc(C(=O)O)c2n1Cc1ccc(-c2ccccc2-c2nnn[nH]2)cc1`, the IC50 in [1] turned out to be 110 nM. In [7], this compound displayed a pKa of 5.3. Moreover, the bioavailability in data set [9] was found to be 5%.

With `CCSc1nc2cccc(C(=O)O)c2n1Cc1ccc(-c2ccccc2-c2nsc(O)n2)cc1`, in [1], the IC50 came out at 470 nM. Besides, the inhibition in data set [2] and in data set [3] was 100% each time.

Compound `CCCCc1nc2cccc(C(=O)O)c2n1Cc1ccc(-c2ccccc2-c2noc(O)n2)cc1` gave an IC50 in data set [1] of 620 nM. Also, the inhibition amounted to 64% in data set [2] and 68% in data set [3].

`CCCSc1nc2cccc(C(=O)O)c2n1Cc1ccc(-c2ccccc2-c2nsc(O)n2)cc1` showed an IC50 in data set [1] above 1000 nM. The inhibition in data set [2] and in [3] was 100% throughout.

In data set [1], `CCCc1nc2cccc(C(=O)O)c2n1Cc1ccc(-c2ccccc2-c2nsc(O)n2)cc1` yielded an IC50 of 360 nM. The inhibition in data set [2] and in data set [3] was 100% throughout.

The compound `CCOc1nc2cccc(C(=O)OC)c2n1Cc1ccc(-c2ccccc2-c2noc(O)n2)cc1` gave an IC50 in [1] of 440 nM. The inhibition in data set [2] and in data set [3] was 100% each time.

Regarding `CCCc1nc2cccc(C(=O)O)c2n1Cc1ccc(-c2ccccc2-c2noc(S)n2)cc1`, the IC50 in data set [1] worked out at 390 nM. The inhibition amounted to 94% in [2] and 96% in data set [3].

`CCCCc1nc2cccc(C(=O)OC)c2n1Cc1ccc(-c2ccccc2-c2nsc(O)n2)cc1` had an IC50 in data set [1] above 1000 nM. This compound displayed an Inhibition in the data set on Rattus norvegicus [8] of 10%. In data set [3], the inhibition was 87%.

`CCNc1nc2cccc(C(=O)O)c2n1Cc1ccc(-c2ccccc2-c2nsc(O)n2)cc1` returned an IC50 in [1] of 130 nM. Moreover, the results for the inhibition in data set [2] and in [3] were 71% and 70%, respectively.

Regarding `CCc1nc2cccc(C(=O)O)c2n1Cc1ccc(-c2ccccc2-c2noc(S)n2)cc1`, the IC50 in data set [1] is 340 nM. The inhibition in [2] amounted to 89%; in data set [3], 91%.

`CCSc1nc2cccc(C(=O)O)c2n1Cc1ccc(-c2ccccc2-c2noc(S)n2)cc1` came in with an IC50 in data set [1] of 690 nM. For the same compound, the inhibition in data set [2] and in [3] was 100% throughout.

The compound `CCCCc1nc2cccc(C(=O)OC)c2n1Cc1ccc(-c2ccccc2-c2noc(O)n2)cc1` had an IC50 in data set [1] of 900 nM.

`CCOc1nc2cccc(C(=O)OC)c2n1Cc1ccc(-c2ccccc2-c2noc(S)n2)cc1` yielded an IC50 in [1] above 1000 nM. In addition, the inhibition in [2] was 93%; in data set [3], 83%.

In data set [1], `CCCCc1nc2cccc(C(=O)O)c2n1Cc1ccc(-c2ccccc2-c2noc(S)n2)cc1` had an IC50 of 760 nM. Also, in the data set on Rattus norvegicus [8], the Inhibition stood at 19%. This compound also displayed an inhibition in data set [3] of 82%.

In turn, `Cc1nc2cccc(C(=O)O)c2n1Cc1ccc(-c2ccccc2-c2nsc(O)n2)cc1` showed an IC50 in data set [1] of 970 nM. Moreover, the inhibition in data set [2] was determined as 71%; in data set [3], 80%.

`CCCCc1nc(Cl)c(CO)n1Cc1ccc(-c2ccccc2-c2nnn[nH]2)cc1` [LOSARTAN]: in data set [1], the IC50 amounted to 150 nM.

As to `CCOc1nc2cccc(C(=O)O)c2n1Cc1ccc(-c2ccccc2-c2noc(=O)[nH]2)cc1` [AZILSARTAN], the IC50 in data set [1] was found to be 420 nM. For the same compound, in the data set with Rattus norvegicus [4], the Inhibition stood at 75%. In data set [7], this compound yielded a pKa of 6.1. In data set [3], this compound displayed an inhibition of 100%. For the same compound, in [9], the bioavailability came to 20%.

`CCOc1nc2cccc(C(=O)OC)c2n1Cc1ccc(-c2ccccc2C2=NOS(=O)N2)cc1` (stereo unspecified) returned an IC50 in [1] of 460 nM. In the data set on Rattus norvegicus [10], the Inhibition amounted to 29%. In [3], this compound yielded an inhibition of 35%.

Values taken from ChEMBL document CHEMBL1129462, “Synthesis and angiotensin II receptor antagonistic activities of benzimidazole derivatives bearing acidic heterocycles as novel tetrazole bioisosteres” (J Med Chem, 1996).
